Results published in ChEMBL document CHEMBL1127420, “Syntheses of racemic and nearly optically pure ether lipids and evaluation of in vitro antineoplastic activities” (J Med Chem, 1994).

Experiments:
HuT78 = assay: Cytotoxicity was assessed by measurement of cytosolic lactic dehydrogenase (LDH) leakage after 24 hr incubation with human cutaneous T-lymphoma (Hut 78) cell line; format: functional; details: for IC50: Homo sapiens, HuT78, 24 h, read-out: ID50 (the source's name)
How it was run: (§1)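 Log-phase cells were washed and resuspended in phenol red-free RPMI 1640, then mixed 1:1 with lipid in serum medium. Final conditions were 5 × 10^5 cells/mL, 0–50 µg/mL ether lipid and 0.5% ethanol, in triplicate at 37 °C in 5% CO2 for 24 h. Supernatant LDH was measured with lactate/INT/PMS/NAD in Tris pH 8.2, read at 490 nm after 3 min. % cytotoxicity = (E−S)/(M−S), with M from freeze-thaw. ID50 came from nonlinear regression, mean ± SD.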

[1] = test system: B-lymphoblastic leukemic cell line; assay: Cytotoxicity was assessed by measurement of cytosolic lactic dehydrogenase (LDH) leakage after 24 hr incubation with human B-lymphoblastic leukemic ([…]) cell line; format: functional; details: for IC50: Homo sapiens, B-lymphoblastic leukemic cell line, 24 h, read-out: ID50 (the source's name); how it was run: as §1
CCRF-CEM = assay: Cytotoxicity was assessed by measurement of cytosolic lactic dehydrogenase (LDH) leakage after 24 hr incubation with human T-lymphoblastic leukemic (CEM) cell line; format: functional; details: for IC50: Homo sapiens, CCRF-CEM, 24 h, read-out: ID50 (the source's name); how it was run: as §1
[2] = Cytotoxicity was assessed by measurement of cytosolic lactic dehydrogenase (LDH) leakage after 24 hr incubation with freshly isolated human peripheral lymphocytes; details: read-out: ID50
How it was run: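 Peripheral lymphocytes were pooled from two unmedicated human donors and isolated by the Boyum method, giving >85% lymphocytes; viability was checked by trypan blue. Cytotoxicity was measured as 24 h LDH leakage into the medium and expressed as % of maximal freeze-thaw release after subtracting spontaneous release. ID50 came from a nonlinear regression fit of cytotoxicity versus dose.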

SMILES	ID50 (HuT78) [µg/mL]	ID50 [1] [µg/mL]	ID50 (CCRF-CEM) [µg/mL]	IC50 (HuT78) [µg/mL]	IC50 [1] [µg/mL]	IC50 (CCRF-CEM) [µg/mL]	CC50 at 24 h [2] [µg/mL]
CCCCCCCCCCCCCCCCCCOCC(COP(=O)(O)OCC[N+](C)(C)C)OC.[OH-] (stereo in doubt; 3)	6.6	20.4	2				
CCCCCCCCCCCCCCCCCCOCC(COP(=O)(O)OC[C@@H](C)[N+](C)(C)C)OC.[OH-] (stereo partly drawn)				6.9	9.9	2	> 100
CCCCCCCCCCCCCCCCCCOCC(COP(=O)(O)OC[C@H](C)[N+](C)(C)C)OC.[OH-] (stereo partly drawn)				5.9	8.9	2.1	> 100
CCCCCCCCCCCCCCCCCCOCC(COP(=O)(O)OCC[N+]1(C)CCCC1)OC.[OH-] (stereo not drawn)				9.3	13.2	2.7	22.7
CCCCCCCCCCCCCCCCCCOCC(COP(=O)(O)OCC[N+](C)(C)C)OC.[OH-] (stereo in doubt; 2)				4.1	16.3	1.9	> 100
CCCCCCCCCCCCCCCCCCOCC(COP(=O)(O)OCC[N+]1(C)CCOCC1)OC.[OH-] (stereo not drawn)				3.4	8.4	2.8	52.1
CCCCCCCCCCCCCCCCCCOCC(COP(=O)(O)OCCN(C)C)OC.O (stereo not drawn)				3.5	9.6	4.6	24.6
CCCCCCCCCCCCCCCCCCOCC(COP(=O)(O)OCC[N+](C)(C)C)OC.[OH-] (stereo in doubt; 1)	4.5	15.3	1.5				
CCCCCCCCCCCCCCCCCCOCC(COP(=O)(O)O[C@@H](C)C[N+](C)(C)C)OC.[OH-] (stereo partly drawn)				9.3	9.8	2.3	> 100
CCCCCCCCCCCCCCCCCCOCC(COP(=O)(O)O[C@H](C)C[N+](C)(C)C)OC.[OH-] (stereo partly drawn)				9.1	10.1	2.7	> 100
